For test [1], the target named is T1, Endothelin receptor type B (Rattus norvegicus, UniProt P21451).
T1 sequence (P21451 whole entry): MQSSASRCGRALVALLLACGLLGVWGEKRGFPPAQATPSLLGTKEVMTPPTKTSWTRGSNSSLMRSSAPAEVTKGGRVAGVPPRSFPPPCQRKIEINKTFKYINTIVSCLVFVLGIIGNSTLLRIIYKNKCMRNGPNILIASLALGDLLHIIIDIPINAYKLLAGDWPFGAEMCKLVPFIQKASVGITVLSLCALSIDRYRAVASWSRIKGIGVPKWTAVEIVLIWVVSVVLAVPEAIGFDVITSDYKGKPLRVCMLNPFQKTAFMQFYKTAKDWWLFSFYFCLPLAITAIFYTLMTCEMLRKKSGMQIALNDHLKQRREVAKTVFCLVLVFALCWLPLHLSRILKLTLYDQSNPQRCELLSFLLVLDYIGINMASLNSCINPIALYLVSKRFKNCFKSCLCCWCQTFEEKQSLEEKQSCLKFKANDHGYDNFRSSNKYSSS
Description: In vitro inhibition of [125I]ET1 binding to rat cerebellum Endothelin B receptor. The test is classed as tissue-based. In short, it runs like this:
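Rat cerebellum was homogenized in Tris/sucrose/EDTA buffer with protease inhibitors; the 40000g membrane pellet was used. Nonspecific binding was defined with 500 nM ET-1. IC50 by curve fitting; single experiment.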

The target of the next test is T2, Endothelin-1 receptor (Rattus norvegicus, UniProt P26684).
T2 sequence (P26684 whole entry): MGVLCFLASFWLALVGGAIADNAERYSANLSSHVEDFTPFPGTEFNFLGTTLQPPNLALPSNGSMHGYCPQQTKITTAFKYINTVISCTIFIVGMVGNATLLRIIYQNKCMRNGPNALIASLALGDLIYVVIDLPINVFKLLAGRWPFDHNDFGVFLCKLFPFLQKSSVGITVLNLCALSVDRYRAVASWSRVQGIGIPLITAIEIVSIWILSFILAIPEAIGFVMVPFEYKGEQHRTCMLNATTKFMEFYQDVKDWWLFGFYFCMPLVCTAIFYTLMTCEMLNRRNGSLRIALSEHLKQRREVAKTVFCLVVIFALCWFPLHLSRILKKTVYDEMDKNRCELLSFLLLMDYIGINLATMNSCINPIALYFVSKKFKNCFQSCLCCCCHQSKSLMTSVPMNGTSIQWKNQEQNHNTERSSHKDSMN
Description: In vitro inhibition of [125I]ET1 binding to rat A10 cell Endothelin A receptor. The class given is cell-based. In short, it runs like this: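 Rat A10 cells were harvested, washed in 50 mM Hepes pH 7.3 with 1 mM CaCl2 and 5 mM MgCl2, and frozen. Nonspecific binding was defined with 500 nM ET-1. IC50 came from curve fitting; mean of n ± SEM.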

Test [2] is filed under the species Rattus norvegicus. Description: Antagonism of ET-1 mediated contraction of isolated de-endothelialized rat aortic rings. The class given is functional, Aorta.
Test [3] concerns Rattus norvegicus. Description: Effect of compound on ET-1 induced changes in diastolic blood pressure in the pithed rat pretreated with BQ 788 (3 mg/kg) at 75 uM/kg (iv) dose. The class given is functional, Artery. In short, it runs like this:
(§1)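 Male Sprague-Dawley rats (250–350 g), isoflurane-anesthetized, pithed and artificially respired. Dosing via the jugular vein; blood pressure via carotid artery transducer. BQ 788 (3 mg/kg) and test compound given iv 10 min before a bolus ET-1 dose–pressor curve (0.01–10 nmol/kg). Fold rightward shift from vehicle measured at the ET-1 dose giving a 40 mmHg diastolic change. Mean of 4–6 rats.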

The subject of test [4] is Rattus norvegicus. Description: Effect of compound on ET-1 induced changes in diastolic blood pressure in the pithed rat pretreated with BQ 788 (3 mg/kg) at 7.5 uM/kg (iv) dose. The test is classed as functional, Artery. In short, it runs like this: as §1
Test [5] has as its system Rattus norvegicus. Description: Effect of compound on ET-1 induced changes in diastolic blood pressure in the pithed rat pretreated with BQ 788 (3 mg/kg) at 2.5 uM/kg (iv) dose; NS = Not significant. The class given is functional, organism-based. The following applies: Artery. In short, it runs like this:
as §1

Test [6] relates to Rattus norvegicus. In words: Effect of compound on ET-1 induced changes in diastolic blood pressure in the pithed rat pretreated with BQ 788 (3 mg/kg) at 25 uM/kg (iv) dose. The class given is functional, Artery. In short, it runs like this:
as §1

The source made the active and inactive calls. The rule behind the calls is not given here. Where a SMILES comes first, the peptide text is derived from it. [ ]: non-standard residue; d: D form.

In the case of `Cc1ccccc1C(CCC(=O)O)Oc1cc(OCc2ccsc2)ccc1C(=O)O` (stereo not drawn), the IC50 in test [1] is above 10 µM; on Endothelin-1 receptor, 0.207 µM.
The matching figures for `Cc1ccccc1C(CCC(=O)O)Oc1cc(OCc2ccsc2)ccc1-c1ccccn1` (stereo not drawn): 10 µM and 0.04 µM.
The matching figures for `Cc1ccccc1C(CCC(=O)O)Oc1cc(OCc2ccsc2)ccc1-c1ncco1` (stereo not drawn): 10 µM and 0.02 µM.
For `Cc1ccccc1C(CCC(=O)O)Oc1cc(OCc2ccsc2)ccc1-c1cc(C(=O)O)[nH]n1` (stereo not drawn), the IC50 in test [1] came to 3 µM; at Endothelin-1 receptor it was 0.007 µM. The pKB in the test listed under Rattus norvegicus [2] was determined as 7.3.
For `Cc1ccccc1C(CCC(=O)O)C(=O)c1cccc(OCc2ccsc2)c1` (stereo not drawn), in that order: above 30 µM, 0.11 µM and 5.7.
For the compound `O=C(O)c1cc(-c2ccc(OCc3ccccc3)cc2OCc2ccccc2)n[nH]1`, the IC50 in test [1] was above 30 µM; at Endothelin-1 receptor, 1 µM.
In turn, `Cc1ccccc1C(CCC(=O)O)Oc1cc(OCc2ccsc2)ccc1C#N` (stereo not drawn) registered an IC50 in test [1] of 5 µM.
On to `Cc1ccccc1C(CCC(=O)O)Oc1cc(OCc2ccsc2)ccc1-c1ncc[nH]1` (stereo not drawn), for which the IC50 in test [1] was above 10 µM; on Endothelin-1 receptor, 0.163 µM.
The matching figures for `Cc1ccccc1C(CCC(=O)O)Oc1cc(OCc2ccsc2)ccc1-c1cc[nH]n1` (stereo not drawn): 10 µM and 0.02 µM.
With `Cc1ccccc1[C@@H](CCC(=O)O)Oc1cc(OCc2ccc3c(c2)OCO3)ccc1C#N`, the IC50 in test [1] was found to be 10 µM; at Endothelin-1 receptor, 0.069 µM.
The matching figures for `Cc1ccccc1C(CCC(=O)O)Oc1cccc(OCc2ccsc2)c1` (stereo not drawn): above 30 µM and 0.871 µM.
With `Cc1ccccc1[C@@H](CCC(=O)O)Oc1cc(OCc2ccncc2)ccc1C#N`, the IC50 in test [1] was 10 µM; at Endothelin-1 receptor, 0.02 µM. Besides, in the test filed under Rattus norvegicus [2], the pKB is listed as 7.1.
`Cc1ccccc1[C@@H](CCC(=O)O)Oc1cc(OCc2cccnc2)ccc1C#N`: the Shift in the test with Rattus norvegicus [3] is 36.58; in the test with Rattus norvegicus [4], 2.27; in the test on Rattus norvegicus [6] it was 10.48. Further, the IC50 stood at 10 µM in test [1] and 0.005 µM on Endothelin-1 receptor. In the test with Rattus norvegicus [5], the Shift entry was “inactive”.
In the case of `Cc1ccccc1[C@@H](CCC(=O)O)Oc1cc(OCc2cnsc2)ccc1C#N`, the values for the IC50 (in test [1]; at Endothelin-1 receptor) were 10 µM and 0.007 µM, respectively. This compound also returned a pKB in the test listed under Rattus norvegicus [2] of 7.3.
Take `Cc1ccccc1[C@H](CCC(=O)O)Oc1cc(OCc2ccsc2)ccc1C#N`: the IC50 in test [1] was 10 µM.
As for `CC(=O)c1ccc(OCc2ccsc2)cc1OC(CCC(=O)O)c1ccccc1C` (stereo not drawn), the IC50 in test [1] is 10 µM; at Endothelin-1 receptor, 0.026 µM.
In turn, `CC(C)C[C@@H]1NC(=O)[C@@H](C(C)C)NC(=O)[C@@H]2CCCN2C(=O)[C@@H](CC(=O)O)NC(=O)[C@@H](Cc2c[nH]c3ccccc23)NC1=O` [BQ-123] (cyclo(L[dW][dD]P[dV])) had an IC50 on Endothelin-1 receptor of 0.014 µM.
Consider `Cc1ccccc1C(CCC(=O)O)Oc1cc(OCc2ccsc2)ccc1C(N)=O` (stereo not drawn), for which the results for the IC50 (in test [1]; on Endothelin-1 receptor) were 10 µM and 0.029 µM, respectively.
`Cc1ccccc1[C@@H](CCC(=O)O)Oc1cc(OCc2ccsc2)ccc1C#N` returned an IC50 in test [1] above 10 µM. In the test filed under Rattus norvegicus [2], this compound had a pKB of 7.4.
